Measurements from ChEMBL document CHEMBL4651341, “The discovery of a novel series of compounds with single-dose efficacy against juvenile and adult Schistosoma species” (PLoS Negl Trop Dis, 2021).

Tests used:
Schistosoma mansoni [1] = test: Concentration required to kill 50% of 21 day old worms 5 days after drug treatment.; type: functional, organism-based; conditions: Puerto Rican, 120 h
Outline: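 Juvenile S. mansoni (Puerto Rican strain) were perfused from CD1 mice 3 weeks post-infection and washed. They were cultured 6–8 per well in 200 µL DMEM with 2 mM glutamine, penicillin/streptomycin and 10% FCS at 37 °C, 5% CO2. Viability of individual worms was scored on day 5 after dosing (120 h).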

Schistosoma mansoni [2] = test: Concentration required to kill 50% of 42 day old worms 5 days after drug treatment.; type: functional, organism-based; conditions: Puerto Rican, 120 h
Outline: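 Adult S. mansoni were perfused from CD1 mice 6 weeks post-infection and washed. They were cultured 3 pairs per well in 1 mL DMEM with 2 mM glutamine, penicillin/streptomycin and 10% FCS […] at 37 °C, 5% CO2. Viability of individual worms was scored on day 5 (120 h).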

[3] = Mean oral bioavailability in Swiss albino male mice at […] per compound (administered in a mixture of 5 compounds to 3 mice) assessed by LCMS/MS.; also: dose 2.5 mg/kg; type: ADME, organism-based; conditions: mouse, in vivo
[4] = Mean plasma concentration at 24h in Swiss albino male mice at […] per compound (administered orally in a mixture of 5 compounds to 3 mice) assessed by LCMS/MS.; type: ADME, organism-based; conditions: mouse, po
[5] = Mean AUC inf in Swiss albino male mice at 1 mg/kg per compound (administered iv in a mixture of 5 compounds to 3 mice) assessed by LCMS/MS.; type: ADME, organism-based; conditions: male, Swiss albino, mouse, in vivo
Outline: (§1)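 Male Swiss albino mice (~30 g), 3 per experiment, mostly dosed as mixtures of 5 compounds iv via the lateral tail vein. Vehicle: 10% DMSO/90% 50 mM Na2HPO4 with 0.5% Tween-80. Blood sampled at 5, 15, 30 min and 1, 2, 4, 8, 24 h. Plasma stored at −20 °C and quantified by LC-MS after acetonitrile precipitation.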

[6] = Mean volume of distribution at steady state in Swiss albino male mice at 1 mg/kg per compound (administered iv in a mixture of 5 compounds to 3 mice) assessed by LCMS/MS.; type: ADME, organism-based; conditions: mouse, in vivo, read-out: Volume
Outline: (§2)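 Male Swiss albino mice (~30 g), 3 per experiment, mostly dosed as mixtures of 5 compounds iv via the lateral tail vein. Vehicle: 10% DMSO/90% 50 mM Na2HPO4 with 0.5% Tween-80. Plasma stored at −20 °C and quantified by LC-MS after acetonitrile precipitation.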

[7] = Mean half-life in Swiss albino male mice at 1 mg/kg per compound (administered iv in a mixture of 5 compounds to 3 mice) assessed by LCMS/MS.; type: ADME, organism-based; conditions: mouse, in vivo; outline: as §2
[8] = Concentration required to kill 50% HepG2 cells as detected by MTT staining; type: toxicity, cell-based; conditions: homo sapiens, read-out: TC50 (the source's name)
[9] = Mean observed clearance in Swiss albino male mice at 1 mg/kg per compound (administered iv in a mixture of 5 compounds to 3 mice) assessed by LCMS/MS.; type: ADME, organism-based; conditions: male, Swiss albino, mouse, in vivo, read-out: Clearance (converted); outline: as §1
[10] = Mean plasma concentration at 4h in Swiss albino male mice at […] per compound (administered orally in a mixture of 5 compounds to 3 mice) assessed by LCMS/MS.; type: ADME, organism-based; conditions: mouse, po
[11] = Mean time to peak plasma concentration in Swiss albino male mice at […] per compound (administered orally in a mixture of 5 compounds to 3 mice) assessed by LCMS/MS.; type: ADME, organism-based; conditions: mouse, po
[12] = Partition coefficient of compound between n-octanol and PBS (pH7.4); type: physicochemical; conditions: octanol/water, pH 7.4
Outline: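 Shake-flask method using octanol and PBS pH 7.4, each pre-saturated with the other. Compound was shaken 2 h at 850 rpm, 25 °C, then the phases were separated by centrifugation and both layers diluted and analysed by LC-MS/MS. LogD = log(octanol AUC × relative dilution / buffer AUC).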

[13] = male, Swiss albino, read-out: Bioavailability

SMILES | EC50 (Schistosoma mansoni [1]) | EC50 (Schistosoma mansoni [2]) | other results
Cn1ncc2cccc(-c3cn4c(-c5ccc(O)cc5)cnc4cn3)c21 | > 25000 nM | – | –
Oc1ccc(-c2cnc3cnc(-c4cccc(C(F)(F)F)c4)cn23)c(Cl)c1 | 4260 nM | – | –
Oc1ccc(-c2cnc3cnc(-c4ccc5[nH]ncc5c4)cn23)cc1 | > 25000 nM | – | –
CC(C)c1nc2cnc(-c3cccc(Br)c3)cn2c1-c1ccc2[nH]ncc2c1F | 26.6 nM | 36 nM | –
COc1ccc(C(C)C)cc1-c1cn2c(-c3ccc(O)cc3)cnc2cn1 | 6060 nM | – | –
Fc1ccc(-c2cn3c(-c4ccc5[nH]ncc5c4F)c(C(F)(F)F)nc3cn2)cc1C1CC1 | 19.3 nM | 12 nM | bioavailability [3, 13]: 135%; concentration at 24 h [4]: 6.53 ng/mL; AUC(0-inf) [5]: 270 ng·h/mL; Vd [6]: 4.45 L/kg; half-life [7]: 2.82 h; CC50 [8]: 10500 nM; clearance [9]: 31.5 mL/min/kg; concentration at 4 h [10]: 131 ng/mL; Tmax [11]: 0.67 h
Cn1nccc1-c1cn2c(-c3ccc(O)cc3)cnc2cn1 | > 25000 nM | – | –
COc1cc(-c2cn3c(-c4ccc(O)cc4)cnc3cn2)ccn1 | > 25000 nM | – | –
Oc1ccc(-c2cnc3cnc(-c4cnc(-c5ccccc5)o4)cn23)cc1 | > 25000 nM | – | –
Oc1ccc(-c2cnc3cnc(-c4cnn(CC5CC5)c4)cn23)cc1 | > 25000 nM | – | –
CN(C)Cc1cccc(-c2cn3c(-c4ccc(O)cc4)cnc3cn2)c1 | 24600 nM | – | –
Fc1ccc(-c2cn3c(-c4ccc5[nH]ncc5c4F)c(C(F)(F)F)nc3cn2)cc1Br | 34.4 nM | 47.9 nM | –
Cc1n[nH]c(C)c1-c1cn2c(-c3ccc(O)cc3)cnc2cn1 | > 25000 nM | – | –
Oc1ccc(-c2cnc3cnc(-c4cccc(C(F)(F)F)c4F)cn23)cc1 | > 25000 nM | – | –
Cc1c(-c2cn3c(-c4ccc(O)cc4)cnc3cn2)cnn1C | > 25000 nM | – | –
CN(C)C(=O)c1cccc(-c2cn3c(-c4ccc(O)cc4)cnc3cn2)c1 | > 25000 nM | – | –

SMILES | EC50 (Schistosoma mansoni [1]) | EC50 (Schistosoma mansoni [2]) | other results
Oc1ccc(-c2cnc3cnc(-c4ccc5cn[nH]c5c4)cn23)cc1 | 25000 nM | – | –
CC(C)c1nc2cnc(-c3ccc(F)c(C(F)(F)F)c3)cn2c1-c1c(F)ccc(O)c1F | 320 nM | 455 nM | –
COc1cc(O)ccc1-c1c(C(C)C)nc2cnc(-c3cccc(C(F)(F)F)c3)cn12 | 1050 nM | 918 nM | –
CC(C)Oc1cc(-c2cn3c(-c4ccc5[nH]ncc5c4F)c(C(F)(F)F)nc3cn2)ccc1F | – | – | bioavailability [3]: 152%; AUC(0-inf) [5]: 340 ng·h/mL; Lipophilicity [12]: 5.47 =; CC50 [8]: 9250 nM; concentration at 4 h [10]: 185 ng/mL; Tmax [11]: 0.67 h
COc1cc(-c2c(C)nc3cnc(-c4cccc(C(F)(F)F)c4)cn23)ccc1O | 1270 nM | < 640 nM | –
CC(C)c1cccc(-c2ccc3nnc(-c4ccc(O)cc4)n3c2)c1 | > 25000 nM | – | –
CC(C)Oc1cccc(-c2cn3c(-c4ccc(O)cc4)cnc3cn2)c1 | 5310 nM | 4430 nM | –
COc1ccc(-c2nnc3ccc(-c4cccc(C(C)C)c4)cn23)cc1O | 9740 nM | – | –
Oc1ccc(-c2cnc3cnc(C4=CCOCC4)cn23)cc1 | > 25000 nM | – | –
OCCc1cccc(-c2cn3c(-c4ccc(O)cc4)cnc3cn2)c1 | > 25000 nM | – | –
CN(C)S(=O)(=O)c1cccc(-c2cn3c(-c4ccc(O)cc4)cnc3cn2)c1 | > 25000 nM | – | –
CS(=O)(=O)c1cncc(-c2cn3c(-c4ccc(O)cc4)cnc3cn2)c1 | > 25000 nM | – | –
Fc1ccc(-c2cn3c(-c4ccc5[nH]ncc5c4F)c(C(F)(F)F)nc3cn2)cc1C1CCC1 | 59.1 nM | 45.8 nM | bioavailability [3, 13]: 121%; concentration at 24 h [4]: 3.2 ng/mL; AUC(0-inf) [5]: 230 ng·h/mL; Vd [6]: 3.77 L/kg; half-life [7]: 2.2 h; CC50 [8]: 6090 nM; clearance [9]: 35.7 mL/min/kg; concentration at 4 h [10]: 123 ng/mL; Tmax [11]: 1.33 h
C#CCOc1cc(-c2cn3c(-c4ccc5[nH]ncc5c4F)c(C(F)(F)F)nc3cn2)ccc1F | 21 nM | 10.4 nM | –
Oc1cc(F)c(-c2c(CC(F)(F)F)nc3cnc(-c4ccc(F)c(C(F)(F)F)c4)cn23)c(F)c1 | 139 nM | 79.3 nM | –
CC(C)c1nc2cnc(-c3ccc(F)c(C(F)(F)F)c3)cn2c1-c1ccc2[nH]cnc2c1F | 658 nM | 904 nM | –
